Published values from different studies.
Protocols differ between the studies behind these lines.
Organism: Acinetobacter baumannii
Observed: microbial growth

CCCNc1nc(N(C)C)c2c(c1O)C(=O)C1=C(O)[C@]3(O)C(=O)C(C(N)=O)=C(O)[C@@H](N(C)C)[C@@H]3C[C@@H]1C2.Cl.Cl — MIC (broth dilution; ATCC19606): > 32 µg/mL
O=C(O)c1ccc(-n2cc(/C=N/Nc3ccc(F)c(Cl)c3)c(-c3ccc4ccccc4c3)n2)cc1 — MIC (ATCCBAA1605): 25 µg/mL
N=C(N)c1ccc(OCc2cccc(COc3ccc(C(=N)N)cc3)c2)cc1 — MIC (broth dilution; ATCC17978): > 200 µg/mL
CN(C)Cc1ccc2c(N(C)C)c3c(c(O)c2c1)C(=O)C1=C(O)[C@]2(O)C(=O)C(C(N)=O)=C(O)[C@@H](N(C)C)[C@@H]2C[C@@H]1C3 — MIC (broth dilution; ATCC19606): 1 µg/mL
CNC(C)C1CCC(N)C(OC2C(N)CC(N)C(OC3OCC(C)(O)C(NC)C3O)C2O)O1 (stereo not shown) — MIC (broth dilution; ATCC19606): 0.5 µg/mL
O=C(Nc1ccc(F)c(Cl)c1)c1cc(Cl)ccc1O — MIC (broth dilution; BAA1605): > 64 µg/mL
CN[C@H](CC(C)C)C(=O)N[C@H]1C(=O)N[C@@H](CC(N)=O)C(=O)N[C@H]2C(=O)N[C@H]3C(=O)N[C@H](C(=O)N[C@H](C(=O)O)c4cc(O)cc(O)c4-c4cc3ccc4O)[C@H](O)c3ccc(c(Cl)c3)Oc3cc2cc(c3O[C@@H]2O[C@H](CO)[C@@H](O)[C@H](O)[C@H]2O[C@H]2C[C@](C)(N)[C@H](O)[C@H](C)O2)Oc2ccc(cc2Cl)[C@H]1O — MIC (broth dilution; BAA747): > 128 µM
CN(C)CCCNc1nc(Cl)c2c(c1O)C(=O)C1=C(O)[C@]3(O)C(=O)C(C(N)=O)=C(O)[C@@H](N(C)C)[C@@H]3C[C@@H]1C2.Cl — MIC (broth dilution; ATCC19606): > 32 µg/mL
CCCCCCC/C=C/C(=O)N1C(=O)/C(=C(/C)O)C(=O)C1CCC(=O)O (stereo not shown) — MIC (ATCC19606): > 200 µg/mL
CNc1cccc2c(O)c3c(cc12)C[C@H]1C[C@H]2[C@H](N(C)C)C(O)=C(C(N)=O)C(=O)[C@@]2(O)C(O)=C1C3=O — MIC (broth dilution; ATCC19606): > 32 µg/mL
CCCCCCC/C=C/C(=O)N1C(=O)/C(=C(\O)c2ccc(O)cc2)C(=O)C1CC(C)C (stereo not shown) — MIC (ATCC19606): > 200 µg/mL
N=C(N)NN=Cc1ccc(OC/C=C\COc2ccc(C=NNC(=N)N)cc2)cc1 — MIC (ATCC19606; 16 h): ≤ 51 µg/mL
CCCCCCC/C=C/C(=O)N1C(=O)/C(=C(\O)CCCC)C(=O)C1CC(C)C (stereo not shown) — MIC (ATCC19606): 200 µg/mL
CN(C)c1ccc(-c2ccc3cc4c(c(O)c3c2)C(=O)C2=C(O)[C@]3(O)C(=O)C(C(N)=O)=C(O)[C@@H](N(C)C)[C@@H]3C[C@@H]2C4)cc1 — MIC (broth dilution; ATCC19606): 32 µg/mL
NC[C@H]1O[C@H](O[C@H]2[C@H](O)[C@@H](O[C@H]3O[C@H](CO)[C@@H](O)[C@H](N)[C@H]3O)[C@H](N)C[C@@H]2N)[C@H](N)C[C@@H]1O — MIC (broth dilution; clinical isolate): > 200 µM
C/C(=C\c1ccc(O)cc1)C(=O)Nc1ccc(C(=O)N[C@@H](CC(N)=O)C(=O)Nc2ccc(C(=O)Nc3ccc(C(=O)Nc4ccc(C(=O)O)cc4)c(O)c3OC(C)C)cc2)cc1 — MIC (DSM30008): 0.25 µg/mL
CN(C)c1cc(CNCC(C)(C)C)c(O)c2c1C[C@H]1C[C@H]3[C@H](N(C)C)C(O)=C(C(N)=O)C(=O)[C@@]3(O)C(O)=C1C2=O — MIC (broth dilution; ATCC19606): 1 µg/mL
O=C(Cc1cc(O)c(O)c(O)c1)NCCCCCCCC[P+](c1ccccc1)(c1ccccc1)c1ccccc1.[Br-] — MIC (broth dilution; ATCC19606; 18 h): > 32 µg/mL
N=C(N)c1ccc(OCc2ccc(Br)cc2COc2ccc(C(=N)N)cc2)cc1 — MIC (broth dilution; ATCC17978): > 200 µg/mL
O=[N+]([O-])c1ccc(O)c2ncccc12 — MIC (broth dilution; ATCC19606): 8 µg/mL
C[C@@H](O)[C@H]1C(=O)N2C(C(=O)O)=C(S[C@@H]3CN[C@H](C(=O)N(C)C)C3)[C@H](C)[C@H]12 — MIC (broth dilution; KCCM40203; 16 h): 2 µM
CN(C)[C@@H]1C(O)=C(C(N)=O)C(=O)[C@@]2(O)C(O)=C3C(=O)c4c(O)c(-c5ccccc5)nc(Cl)c4C[C@H]3C[C@@H]12.Cl — MIC (broth dilution; ATCC19606): 16 µg/mL
O=C(O)c1ccc(-n2cc(/C=N/Nc3cccc(Cl)c3)c(-c3cccc(F)c3)n2)cc1 — MIC (ATCCBAA1605): 6.25 µg/mL
CNC(=O)c1cc(Oc2ccc(NC(=O)Nc3ccc(Cl)c(C(F)(F)F)c3)cc2)ccn1 — MIC (DSM30007): > 100 µM
CO[C@H]1/C=C/O[C@@]2(C)Oc3c(C)c(O)c4c(O)c(c(/C=N/N5CCN(C)CC5)c(O)c4c3C2=O)NC(=O)/C(C)=C\C=C\[C@H](C)[C@H](O)[C@@H](C)[C@@H](O)[C@@H](C)[C@H](OC(C)=O)[C@@H]1C — MIC (NCTC13301): 4 µg/mL
NC[C@H]1O[C@H](O[C@H]2[C@H](O)[C@@H](O[C@H]3O[C@H](CO)[C@@H](O)[C@H](N)[C@H]3O)[C@H](N)C[C@@H]2N)[C@H](N)C[C@@H]1O — MIC: 1 µg/mL
C/C(O)=C1\C(=O)C(CC(C)C)N(C(=O)C=Cc2ccccc2)C1=O (stereo not shown) — MIC (ATCC19606): > 200 µg/mL
CN(C)[C@@H]1C(O)=C(C(N)=O)C(=O)[C@@]2(O)C(O)=C3C(=O)c4c(O)cncc4C[C@H]3C[C@@H]12.Cl.Cl — MIC (broth dilution; ATCC19606): 2 µg/mL
NCCCNC1CCCCc2c1[nH]c1ccc(Br)cc21 (stereo not shown) — MIC (broth dilution; ATCC19606): 32 µg/mL
N=C(N)c1ccc(OCc2ccccc2COc2ccc(C(=N)N)cc2)cc1 — MIC (broth dilution; ATCC17978): > 200 µg/mL
COc1cccc2c(O)c3c(cc12)C[C@H]1C[C@H]2[C@H](N(C)C)C(O)=C(C(N)=O)C(=O)[C@@]2(O)C(O)=C1C3=O — MIC (broth dilution; ATCC19606): > 32 µg/mL
O=C(O)c1ccc(-n2cc(/C=N/Nc3ccc(F)cc3)c(-c3ccc(F)cc3)n2)cc1 — MIC (ATCCBAA1605): 25 µg/mL
O=C(CCCCCCCCCC[P+](c1ccccc1)(c1ccccc1)c1ccccc1)Nc1cc(O)c(O)c(O)c1.[Br-] — MIC (broth dilution; ATCC19606; 18 h): > 32 µg/mL
O=C(O)c1ccc(-n2cc(/C=N/Nc3cccc(F)c3)c(-c3ccc4ccccc4c3)n2)cc1 — MIC (ATCCBAA1605): 25 µg/mL
CC1(C)S[C@@H]2[C@H](NC(=O)C(C(=O)O)c3ccccc3)C(=O)N2[C@H]1C(=O)O (stereo partly shown) — MIC (broth dilution; clinical isolate): > 200 µM
CN[C@@H]1[C@@H](O)[C@@H](O[C@@H]2[C@@H](O)[C@H](O[C@H]3OC(CNCCO)=CC[C@H]3N)[C@@H](N)C[C@H]2NC(=O)[C@@H](O)CCN)OC[C@]1(C)O — MIC: 2 µg/mL
O=C(CCCCCCCC[P+](c1ccccc1)(c1ccccc1)c1ccccc1)Nc1ccc(O)c(O)c1.[Br-] — MIC (broth dilution; ATCC19606; 18 h): > 32 µg/mL
CC(NCCCCOc1ccc(Cl)c(Cl)c1)c1cc2cc(Br)ccc2[nH]1 (stereo not shown) — MIC (broth dilution; ATCC19606): 32 µg/mL
CCCCCCC/C=C/C(=O)N1C(=O)/C(=C(/C)O)C(=O)C1Cc1ccc(O)cc1 (stereo not shown) — MIC (ATCC19606): > 200 µg/mL
O=C(N[C@H](CO)[C@H](O)c1ccc([N+](=O)[O-])cc1)C(Cl)Cl — MIC (ATCC19606): 250 µg/mL
